Data as given in ChEMBL document CHEMBL4665669, “Novel tertiary sulfonamide derivatives containing benzimidazole moiety as potent anti-gastric cancer agents: Design, synthesis and SAR studies” (Eur J Med Chem, 2019).
Active and inactive are the calls of the source. The rule behind the calls is not given here.

Columns and labels:
MCF7 = assay: Anticancer activity against human MCF7 cells assessed as inhibition of cell proliferation after 48 hrs by MTT assay; type: functional, cell-based; settings: MCF7, 48 h
In short: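 MTT assay with 48 h compound exposure. MTT solution was then added and incubated 4 h at 37 °C, the supernatant discarded and formazan dissolved in DMSO, with absorbance read at 490 nm. IC50 values were calculated from three independent experiments, reported as mean SD.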

[1] = Selectivity index, ratio of IC50 for human GES1 cells to IC50 for human SGC-7901 cells assessed as inhibition of cell proliferation after 48 hrs by MTT assay
In short: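 Fold selectivity is the IC50 in GES-1 normal gastric epithelial cells divided by the IC50 in the gastric cancer line (HGC-27, MGC-803 or SGC-7901). Both IC50s come from 48 h exposure, MTT (4 h, 37 °C), DMSO solubilisation and 490 nm absorbance, with three independent experiments.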

SGC-7901 [2] = assay: Cell cycle arrest in human SGC-7901 cells assessed as accumulation at G2/M phase at 0.5 to 1.5 umol/L after 48 hrs by RNase/propidium iodide staining based flow cytometry; type: functional; settings: dose micromol/L 0.5-1.5, time 48.0 hrs
In short: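 MGC-803, SGC-7901 and HGC-27 cells were seeded in 6-well plates and treated 48 h with compound or DMSO. Cells were then harvested and fixed in 70% cold ethanol at 4 °C for 8 h, and cell-cycle phase distribution was quantified by flow cytometry.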

SGC-7901 [3] = assay: Cell cycle arrest at M phase in human SGC-7901 cells assessed as upregulation of p-Histone-3 level at 0.5 to 1.5 umol/L after 48 hrs by Western blot analysis; type: functional, cell-based; settings: dose micromol/L 0.5-1.5, time 48.0 hrs
In short: (§1)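 Western blot. Cells were treated with compound concentrations or DMSO for 48 h, then lysed, and lysates were denatured, run on SDS-PAGE and transferred to nitrocellulose. After blocking in 5% skimmed milk, membranes were incubated with primary antibodies at 4 °C for 8 h, then secondary antibodies, with ECL detection.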

SGC-7901 [4] = assay: Inhibition of Ras/Raf/MEK/ERK signalling pathway in human SGC-7901 cells assessed as decrease in c-Raf phosphorylation after 48 hrs by Western blot analysis; type: cell-based; settings: dose micromol/L 0.5-1.5, time 48.0 hrs
In short: (§2)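 Cells treated with graded concentrations or DMSO for 48 h, then harvested and lysed. Lysates denatured, resolved by SDS-PAGE and transferred to nitrocellulose. Membranes blocked with 5% skimmed milk and probed with primary antibodies at 4 °C for 8 h, then with secondary antibodies. Bands detected by ECL.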

SGC-7901 [5] = assay: Inhibition of Ras/Raf/MEK/ERK signalling pathway in human SGC-7901 cells assessed as decrease in MEK1 phosphorylation after 48 hrs by Western blot analysis; type: cell-based; settings: dose micromol/L 0.5-1.5, time 48.0 hrs; in short: as §2
MGC-803 [6] = assay: Inhibition of Ras/Raf/MEK/ERK signalling pathway in human MGC-803 cells assessed as decrease in ERK1/2 phosphorylation after 48 hrs by Western blot analysis; type: cell-based; settings: dose micromol/L 0.5-1.5, time 48.0 hrs; in short: as §2
MGC-803 [7] = assay: Inhibition of Ras/Raf/MEK/ERK signalling pathway in human MGC-803 cells assessed as downregulation of FoxO3a expression at 0.5 to 1.5 umol/L after 48 hrs by Western blot analysis; type: cell-based; settings: dose micromol/L 0.5-1.5, time 48.0 hrs; in short: as §2
HGC-27 [8] = assay: Inhibition of Ras/Raf/MEK/ERK signalling pathway in human HGC-27 cells assessed as downregulation of FoxO3a expression at 0.5 to 1.5 umol/L after 48 hrs by Western blot analysis; type: cell-based; settings: dose micromol/L 0.5-1.5, time 48.0 hrs; in short: as §2
SGC-7901 [9] = assay: Inhibition of Ras/Raf/MEK/ERK signalling pathway in human SGC-7901 cells assessed as downregulation of FoxO3a expression at 0.5 to 1.5 umol/L after 48 hrs by Western blot analysis; type: cell-based; settings: dose micromol/L 0.5-1.5, time 48.0 hrs; in short: as §2
HGC-27 [10] = assay: Inhibition of Ras/Raf/MEK/ERK signalling pathway in human HGC-27 cells assessed as downregulation of c-Myc expression at 0.5 to 1.5 umol/L after 48 hrs by Western blot analysis; type: cell-based; settings: dose micromol/L 0.5-1.5, time 48.0 hrs; in short: as §2
HGC-27 [11] = assay: Inhibition of Akt/mTOR signalling pathway in human HGC-27 cells assessed as decrease in mTOR phosphorylation at Ser2448 residue at 0.5 to 1.5 umol/L after 48 hrs by Western blot analysis; type: cell-based; settings: dose micromol/L 0.5-1.5, time 48.0 hrs; in short: as §2
MGC-803 [12] = assay: Induction of apoptosis in human MGC-803 cells after 48 hrs by flow cytometry analysis; type: functional, cell-based; settings: dose micromol/L 0.5-1.5, time 48.0 hrs
HGC-27 [13] = assay: Induction of apoptosis in human HGC-27 cells after 48 hrs by flow cytometry analysis; type: functional, cell-based; settings: dose micromol/L 0.5-1.5, time 48.0 hrs
SGC-7901 [14] = assay: Induction of apoptosis in human SGC-7901 cells assessed as increase in nucleus concentration at 0.5 to 1.5 umol/L after 48 hrs by imaging analysis; type: functional, cell-based; settings: dose micromol/L 0.5-1.5, time 48.0 hrs
HGC-27 [15] = assay: Induction of apoptosis in human HGC-27 cells assessed as cleavage of caspase-7 at 0.5 to 1.5 umol/L after 48 hrs Western blot analysis; type: functional, cell-based; settings: dose micromol/L 0.5-1.5, time 48.0 hrs; in short: as §1
HGC-27 [16] = assay: Induction of apoptosis in human HGC-27 cells assessed as upregulation of NOXA level at 0.5 to 1.5 umol/L after 48 hrs Western blot analysis; type: functional, cell-based; settings: dose micromol/L 0.5-1.5, time 48.0 hrs; in short: as §1
SGC-7901 [17] = assay: Induction of apoptosis in human SGC-7901 cells assessed as cleavage of PARP at 0.5 to 1.5 umol/L after 48 hrs Western blot analysis; type: functional, cell-based; settings: dose micromol/L 0.5-1.5, time 48.0 hrs; in short: as §1
SGC-7901 [18] = assay: Induction of apoptosis in human SGC-7901 cells assessed as upregulation of NOXA level at 0.5 to 1.5 umol/L after 48 hrs Western blot analysis; type: functional, cell-based; settings: dose micromol/L 0.5-1.5, time 48.0 hrs; in short: as §1
SGC-7901 [19] = assay: Induction of apoptosis in human SGC-7901 cells assessed as downregulation of Mcl-1 level at 0.5 to 1.5 umol/L after 48 hrs Western blot analysis; type: functional, cell-based; settings: dose micromol/L 0.5-1.5, time 48.0 hrs; in short: as §1
SGC-7901 [20] = assay: Induction of apoptosis in human SGC-7901 cells assessed as downregulation of c-IAP1 level at 0.5 to 1.5 umol/L after 48 hrs Western blot analysis; type: functional, cell-based; settings: dose micromol/L 0.5-1.5, time 48.0 hrs; in short: as §1
HGC-27 [21] = assay: Inhibition of colony formation in human HGC-27 cells at 0.5 to 1.5 umol/L after 7 days by crystal violet staining based assay; type: functional, cell-based; settings: dose micromol/L 0.5-1.5, time 7.0 day
In short: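 5000 cells per well seeded and held 24 h at 37 °C, 5% CO2, then exposed to graded concentrations (0.5, 1, 1.5 µmol/L). After 7 days the medium was removed and wells were washed twice with PBS. Colonies fixed in 4% paraformaldehyde and stained with 0.1% crystal violet.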

HGC-27 [22] = assay: Cell cycle arrest at G2 phase in human HGC-27 cells assessed as downregulation of CDK1 level at 0.5 to 1.5 umol/L after 48 hrs by Western blot analysis; type: functional, cell-based; settings: dose micromol/L 0.5-1.5, time 48.0 hrs; in short: as §1
SGC-7901 [23] = assay: Anticancer activity against human SGC-7901 cells assessed as cell growth at 0.5 to 1.5 umol/L after 48 hrs by MTT assay relative to control; type: functional; settings: dose micromol/L 0.5-1.5
MGC-803 [24] = assay: Inhibition of Ras/Raf/MEK/ERK signalling pathway in human MGC-803 cells assessed as effect on RAS level at 0.5 to 1.5 umol/L after 48 hrs by Western blot analysis; type: cell-based; settings: dose micromol/L 0.5-1.5, time 48.0 hrs; in short: as §2
HGC-27 [25] = assay: Inhibition of Ras/Raf/MEK/ERK signalling pathway in human HGC-27 cells assessed as effect on RAS level at 0.5 to 1.5 umol/L after 48 hrs by Western blot analysis; type: cell-based; settings: dose micromol/L 0.5-1.5, time 48.0 hrs; in short: as §2
SGC-7901 [26] = assay: Inhibition of Ras/Raf/MEK/ERK signalling pathway in human SGC-7901 cells assessed as effect on RAS level at 0.5 to 1.5 umol/L after 48 hrs by Western blot analysis; type: cell-based; settings: dose micromol/L 0.5-1.5, time 48.0 hrs; in short: as §2

## COc1cc(N(Cc2nc3ccccc3[nH]2)S(=O)(=O)c2ccc(C)cc2)cc(OC)c1OC
MCF7
  IC50: 5.4 µM
[1]
  Ratio IC50: 6.6
SGC-7901 [2]
  Activity: Active
SGC-7901 [3]
  Activity: Active
SGC-7901 [4]
  inhibition: Dose-dependent effect
SGC-7901 [5]
  inhibition: Dose-dependent effect
MGC-803 [6]
  inhibition: Dose-dependent effect
MGC-803 [7]
  inhibition: Active
HGC-27 [8]
  inhibition: Active
SGC-7901 [9]
  inhibition: Active
HGC-27 [10]
  inhibition: Active
HGC-27 [11]
  inhibition: Active
MGC-803 [12]
  Activity: Dose-dependent effect
HGC-27 [13]
  Activity: Dose-dependent effect
SGC-7901 [14]
  Activity: Active
HGC-27 [15]
  Activity: Active
HGC-27 [16]
  Activity: Active
SGC-7901 [17]
  Activity: Active
SGC-7901 [18]
  Activity: Active
SGC-7901 [19]
  Activity: Active
SGC-7901 [20]
  Activity: Active
HGC-27 [21]
  inhibition: Active
HGC-27 [22]
  Activity: Active
SGC-7901 [23]
  fold change (FC): <2
MGC-803 [24]
  inhibition: inactive
HGC-27 [25]
  inhibition: inactive
SGC-7901 [26]
  inhibition: inactive
